In ChEMBL document CHEMBL1156239, “Synthesis, anticonvulsant and antimicrobial activities of some new 2-acetylnaphthalene derivatives” (Bioorg Med Chem, 2010):
Values after ≈ are worked out from the molar mass of the structure shown. Active and inactive are the calls of the source. The calls are words filed in the database; no cut-off is given here.

Assays:
Mus musculus [1] = assay: Neurotoxicity in CF1 mouse assessed as ability to grasp rotarod at 300 mg/kg, ip after 0.5 hrs by rotarod test; type: toxicity, organism-based; design: dose 300 mg/kg, route intraperitoneal; conditions: in vivo
Method in brief: (§1)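 Male albino CF#1 mice (18–25.5 g) dosed ip with compound suspended in 0.5% methylcellulose, 0.5 h or 4 h before testing; neurotoxicity assessed by rotarod, scored as number toxic/number tested.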

Mus musculus [2] = assay: Neurotoxicity in CF1 mouse at 100 mg/kg, ip after 4 hrs by rotarod test; type: toxicity, organism-based; design: dose 100 mg/kg, route intraperitoneal; conditions: in vivo; method in brief: as §1
Candida parapsilosis = assay: Antifungal activity against Candida parapsilosis ATCC 22019 after 48 hrs by broth microdilution method; type: functional; conditions: Lodderomyces parapsilosis, ATCC 22019, 48 h
Rattus norvegicus [3] = assay: Anticonvulsant activity in Sprague-Dawley rat assessed as inhibition of maximal electroshock-induced seizures at 30 mg/kg, po after 0.25 hrs; type: functional, organism-based; design: dose 30 mg/kg
Method in brief: (§2)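 Male albino Sprague-Dawley rats (105–130 g) given a single oral 30 mg/kg dose suspended in 0.5% methylcellulose; MES (60 Hz, 150 mA, 0.2 s, tetracaine-anesthetized eyes) at 0.25, 0.5, 1, 2 and 4 h; 4 rats per time point; scored protected/tested.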

Mus musculus [4] = assay: Neurotoxicity in CF1 mouse at 30 mg/kg, ip after 4 hrs by rotarod test; type: toxicity, organism-based; design: dose 30 mg/kg, route intraperitoneal; conditions: in vivo; method in brief: as §1
Mus musculus [5] = assay: Anticonvulsant activity in CF1 mouse assessed as inhibition of maximal electroshock-induced seizures at 300 mg/kg, ip after 4 hrs; type: functional, organism-based; design: dose 300 mg/kg
Method in brief: (§3)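 Male albino CF#1 mice (18–25.5 g), compound suspended in 0.5% methylcellulose, given ip 0.5 h or 4 h before test. Eyes treated with 0.5% tetracaine HCl in saline; corneal-type MES at 60 Hz, 50 mA for 0.2 s; protection scored as animals protected/tested.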

Pseudomonas aeruginosa = assay: Antibacterial activity against Pseudomonas aeruginosa ATCC 27853 after 24 hrs by broth microdilution method; type: functional; conditions: ATCC 27853, 24 h
Method in brief: (§4)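 Broth microdilution in Mueller Hinton broth; compound stocks in DMSO, diluted into test medium. Plates incubated at 35 °C and read visually after 24 h. MIC taken as lowest concentration preventing visible growth. Ampicillin reference.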

Mus musculus [6] = assay: Anticonvulsant activity in CF1 mouse assessed as inhibition of maximal electroshock-induced seizures at 30 mg/kg, ip after 0.5 hrs; type: functional, organism-based; design: dose 30 mg/kg; method in brief: as §3
Escherichia coli = assay: Antibacterial activity against Escherichia coli ATCC 25922 after 24 hrs by broth microdilution method; type: functional; conditions: ATCC 25922, 24 h; method in brief: as §4
Pichia kudriavzevii = assay: Antifungal activity against Candida krusei ATCC 6258 after 48 hrs by broth microdilution method; type: functional; conditions: ATCC 6258, 48 h
Rattus norvegicus [7] = assay: Neurotoxicity in Sprague-Dawley rat at 30 mg/kg, po after 0.5 hrs by rotarod test; type: toxicity, organism-based; design: dose 30 mg/kg, route oral; conditions: in vivo
Rattus norvegicus [8] = assay: Neurotoxicity in Sprague-Dawley rat at 30 mg/kg, po after 4 hrs by rotarod test; type: toxicity, organism-based; design: dose 30 mg/kg, route oral; conditions: in vivo
Mus musculus [9] = assay: Anticonvulsant activity in CF1 mouse assessed as inhibition of maximal electroshock-induced seizures at 100 mg/kg, ip after 0.5 hrs; type: functional, organism-based; design: dose 100 mg/kg; method in brief: as §3
Mus musculus [10] = assay: Neurotoxicity in CF1 mouse assessed as muscle spasms at 300 mg/kg, ip after 0.5 hrs by rotarod test; type: toxicity, organism-based, Muscle tissue; design: dose 300 mg/kg, route intraperitoneal; conditions: in vivo
Enterococcus faecalis = assay: Antibacterial activity against Enterococcus faecalis ATCC 29212 after 24 hrs by broth microdilution method; type: functional; conditions: ATCC 29212, 24 h; method in brief: as §4
Mus musculus [11] = assay: Neurotoxicity in CF1 mouse at 30 mg/kg, ip after 0.5 hrs by rotarod test; type: toxicity, organism-based; design: dose 30 mg/kg, route intraperitoneal; conditions: in vivo; method in brief: as §1
Rattus norvegicus [12] = assay: Neurotoxicity in Sprague-Dawley rat at 30 mg/kg, po after 1 hr by rotarod test; type: toxicity, organism-based; design: dose 30 mg/kg, route oral; conditions: in vivo
Mus musculus [13] = assay: Anticonvulsant activity in CF1 mouse assessed as inhibition of maximal electroshock-induced seizures at 30 mg/kg, ip after 4 hrs; type: functional, organism-based; design: dose 30 mg/kg; method in brief: as §3
Mus musculus [14] = assay: Neurotoxicity in CF1 mouse assessed as mortality at 300 mg/kg, ip after 0.5 hrs by rotarod test; type: toxicity, organism-based; design: dose 300 mg/kg, route intraperitoneal; conditions: in vivo
Method in brief: (§5)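 Male albino CF#1 mice (18–25.5 g), free access to food and water except during testing, under NINDS Anticonvulsant Screening Program procedures. Compounds were suspended in 0.5% methylcellulose and given ip. Neurotoxicity was scored by rotarod 0.5 h and 4 h after dosing, at screening doses of 30, 100 or 300 mg/kg. Results are reported as affected/tested animals.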

Staphylococcus aureus = assay: Antibacterial activity against Staphylococcus aureus ATCC 25923 after 24 hrs by broth microdilution method; type: functional; conditions: ATCC 25923, 24 h; method in brief: as §4
Rattus norvegicus [15] = assay: Neurotoxicity in Sprague-Dawley rat at 30 mg/kg, po after 2 hrs by rotarod test; type: toxicity, organism-based; design: dose 30 mg/kg, route oral; conditions: in vivo
Rattus norvegicus [16] = assay: Neurotoxicity in Sprague-Dawley rat at 30 mg/kg, po after 0.25 hrs by rotarod test; type: toxicity, organism-based; design: dose 30 mg/kg, route oral; conditions: in vivo
Mus musculus [17] = assay: Neurotoxicity in CF1 mouse at 300 mg/kg, ip after 4 hrs by rotarod test; type: toxicity, organism-based; design: dose 300 mg/kg, route intraperitoneal; conditions: in vivo; method in brief: as §1
Rattus norvegicus [18] = assay: Anticonvulsant activity in Sprague-Dawley rat assessed as inhibition of maximal electroshock-induced seizures at 30 mg/kg, ip after 0.5 hrs; type: functional, organism-based; design: dose 30 mg/kg
Mus musculus [19] = assay: Neurotoxicity in CF1 mouse at 100 mg/kg, ip after 0.5 hrs by rotarod test; type: toxicity, organism-based; design: dose 100 mg/kg, route intraperitoneal; conditions: in vivo; method in brief: as §1
Rattus norvegicus [20] = assay: Neurotoxicity in Sprague-Dawley rat at 30 mg/kg, ip after 0.5 hrs by rotarod test; type: toxicity, organism-based; design: dose 30 mg/kg, route intraperitoneal; conditions: in vivo
Mus musculus [21] = assay: Neurotoxicity in CF1 mouse assessed as ability to grasp rotarod at 300 mg/kg, ip after 4 hrs by rotarod test; type: toxicity, organism-based; design: dose 300 mg/kg, route intraperitoneal; conditions: in vivo; method in brief: as §5
Rattus norvegicus [22] = assay: Anticonvulsant activity in Sprague-Dawley rat assessed as inhibition of maximal electroshock-induced seizures at 30 mg/kg, po after 4 hrs; type: functional, organism-based; design: dose 30 mg/kg; method in brief: as §2
Rattus norvegicus [23] = assay: Neurotoxicity in Sprague-Dawley rat at 30 mg/kg, ip after 1 hr by rotarod test; type: toxicity, organism-based; design: dose 30 mg/kg, route intraperitoneal; conditions: in vivo
Mus musculus [24] = assay: Neurotoxicity in CF1 mouse assessed as muscle spasms at 300 mg/kg, ip after 4 hrs by rotarod test; type: toxicity, organism-based, Muscle tissue; design: dose 300 mg/kg, route intraperitoneal; conditions: in vivo
Rattus norvegicus [25] = assay: Anticonvulsant activity in Sprague-Dawley rat assessed as inhibition of maximal electroshock-induced seizures at 30 mg/kg, ip; type: functional, organism-based; design: dose 30 mg/kg
Mus musculus [26] = assay: Anticonvulsant activity in CF1 mouse assessed as inhibition of maximal electroshock-induced seizures at 300 mg/kg, ip after 0.5 hrs; type: functional, organism-based; design: dose 300 mg/kg; method in brief: as §3
Rattus norvegicus [27] = assay: Neurotoxicity in Sprague-Dawley rat at 30 mg/kg, ip after 2 hrs by rotarod test; type: toxicity, organism-based; design: dose 30 mg/kg, route intraperitoneal; conditions: in vivo
Rattus norvegicus [28] = assay: Anticonvulsant activity in Sprague-Dawley rat assessed as inhibition of maximal electroshock-induced seizures at 30 mg/kg, po after 0.5 hrs; type: functional, organism-based; design: dose 30 mg/kg; method in brief: as §2
Rattus norvegicus [29] = assay: Anticonvulsant activity in Sprague-Dawley rat assessed as inhibition of maximal electroshock-induced seizures at 30 mg/kg, po after 1 hr; type: functional, organism-based; design: dose 30 mg/kg; method in brief: as §2
Mus musculus [30] = assay: Anticonvulsant activity in CF1 mouse assessed as inhibition of maximal electroshock-induced seizures at 100 mg/kg, ip after 4 hrs; type: functional, organism-based; design: dose 100 mg/kg; method in brief: as §3
Mus musculus [31] = assay: Neurotoxicity in CF1 mouse assessed as clonic seizures at 300 mg/kg, ip after 0.5 hrs by rotarod test; type: toxicity, organism-based; design: dose 300 mg/kg, route intraperitoneal; conditions: in vivo

Compound	Activity (Mus musculus [1])	Activity (Mus musculus [2])	MIC (Candida parapsilosis)	inhibition (Rattus norvegicus [3])	Activity (Mus musculus [4])	inhibition (Mus musculus [5])	MIC (Pseudomonas aeruginosa)	inhibition (Mus musculus [6])	MIC (Escherichia coli)	MIC (Pichia kudriavzevii)	Activity (Rattus norvegicus [7])	Activity (Rattus norvegicus [8])	inhibition (Mus musculus [9])	Activity (Mus musculus [10])	MIC (Enterococcus faecalis)	Activity (Rattus norvegicus [12])	inhibition (Mus musculus [13])	MIC (Staphylococcus aureus)	Activity (Rattus norvegicus [15])	Activity (Rattus norvegicus [16])	also measured
CC(C)C(=O)OC(Cn1ccnc1)c1ccc2ccccc2c1 (stereo not given)	Toxic	Non-toxic	256 µg/mL (≈ 830 µM)	inactive	Non-toxic	Active	> 1020 µg/mL	Active	> 1020 µg/mL	256 µg/mL (≈ 830 µM)	Non-toxic	Non-toxic	Active	Toxic	128 µg/mL (≈ 415 µM)	Non-toxic	inactive	16 µg/mL (≈ 51.9 µM)	Non-toxic	Non-toxic	Activity (Mus musculus [11]): Non-toxic; Activity (Mus musculus [14]): Toxic; Activity (Mus musculus [17]): Non-toxic
CCCC(CCC)C(=O)OC(Cn1ccnc1)c1ccc2ccccc2c1 (stereo not given)	Toxic	Non-toxic	1020 µg/mL (≈ 2810 µM)	inactive	Non-toxic	Active	> 1020 µg/mL	inactive	> 1020 µg/mL	1020 µg/mL (≈ 2810 µM)	Non-toxic	Non-toxic	Active	Toxic	16 µg/mL (≈ 43.9 µM)	Non-toxic	inactive	8 µg/mL (≈ 21.9 µM)	Non-toxic	Non-toxic	inhibition (Rattus norvegicus [18]): Active; Activity (Mus musculus [19]): Non-toxic; Activity (Rattus norvegicus [20]): Non-toxic; Activity (Mus musculus [21]): Toxic; inhibition (Rattus norvegicus [22]): inactive; Activity (Rattus norvegicus [23]): Non-toxic; Activity (Mus musculus [24]): Toxic; inhibition (Rattus norvegicus [25]): Active; inhibition (Mus musculus [26]): Active; Activity (Rattus norvegicus [27]): Non-toxic; Activity (Mus musculus [11]): Non-toxic; inhibition (Rattus norvegicus [28]): inactive
O=C(OC(Cn1ccnc1)c1ccc2ccccc2c1)c1ccccc1 (stereo not given)	Toxic	Non-toxic	1020 µg/mL (≈ 2990 µM)	–	Non-toxic	inactive	> 1020 µg/mL	inactive	> 1020 µg/mL	512 µg/mL (≈ 1500 µM)	Non-toxic	Non-toxic	Active	Toxic	32 µg/mL (≈ 93.5 µM)	Non-toxic	inactive	8 µg/mL (≈ 23.4 µM)	Non-toxic	Non-toxic	inhibition (Rattus norvegicus [29]): inactive; inhibition (Mus musculus [30]): inactive; inhibition (Rattus norvegicus [22]): inactive; Activity (Mus musculus [31]): Toxic; inhibition (Mus musculus [26]): Active; inhibition (Rattus norvegicus [28]): inactive
